{"source": "paper PMC3240737", "about": "(Journal of medicinal chemistry, 2011)", "key": {"[Y30]Aβ42": {"target": "[Y30]Aβ42 (Homo sapiens, UniProt P05067, A701Y/Y681F)", "test": "Intrinsic Y fluorescence", "assay_type": "binding", "conditions": "[Y30]Aβ42 5 μM, peptide 50 μM, pH 7.4, 22°C"}, "[1]": {"system": "alamethicin-induced toxicity in differentiated PC-12 cells", "test": "Inhibition of alamethicin-induced toxicity, MTT assay", "assay_type": "cell-based, rat", "conditions": "alamethicin 4 μM, increasing Aβ(39–42) concentrations, 24 h, n ≥ 15", "how_it_was_run": "(§1)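 PC-12 cells differentiated with nerve growth factor (100 ng/mL, 48 h), then exposed for 24 h to the toxin with or without a range of test compound concentrations. Viability by MTT, scaled between medium and 1 μM staurosporine full kill (100% reduction). Controls were NaOH-matched vehicle and medium alone. Mean ± SEM of ≥3 independent experiments, 5 replicates per point.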"}, "[2]": {"system": "Aβ42-induced toxicity in differentiated PC-12 cells", "test": "Inhibition of Aβ42-induced neurotoxicity, MTT assay", "assay_type": "cell-based, rat", "conditions": "for Inhibition of Aβ42-induced neurotoxicity, single-dose screen: Aβ42 10 μM with 10-fold excess of derivative, 24 h, MTT, n ≥ 18"}, "[3]": {"system": "α-synuclein-induced toxicity in differentiated PC-12 cells", "test": "Inhibition of α-synuclein-induced toxicity, MTT assay", "assay_type": "cell-based, rat", "conditions": "α-synuclein 15 μM, increasing Aβ(39–42) concentrations, 24 h, n ≥ 15", "how_it_was_run": "as §1"}, "[4]": {"system": "mouse primary hippocampal neurons", "conditions": "cited from earlier work"}, "[Y20]Aβ42": {"target": "[Y20]Aβ42 (Homo sapiens, UniProt P05067, F691Y/Y681F)", "test": "Intrinsic Y fluorescence", "assay_type": "binding", "conditions": "[Y20]Aβ42 5 μM, peptide 50 μM, pH 7.4, 22°C"}, "[Y42]Aβ42": {"target": "[Y42]Aβ42 (Homo sapiens, UniProt P05067, A713Y/Y681F)", "test": "Intrinsic Y fluorescence", "assay_type": "binding", "conditions": "[Y42]Aβ42 5 μM, peptide 50 μM, pH 7.4, 22°C"}, "WT Aβ42": {"target": "WT Aβ42 (Homo sapiens, UniProt P05067)", "test": "Intrinsic Y fluorescence", "assay_type": "binding", "conditions": "peptide 50 μM, pH 7.4, 22°C", "how_it_was_run": "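HFIP-treated peptide films were dissolved in 60 mM NaOH (10% of final volume) and diluted in 10 mM sodium phosphate, pH 7.4, to nominal Aβ42 5 μM ± test peptide 50 μM. Samples were spun at 5,000 g for 1 min, with concentrations verified by amino acid analysis. Ex 280 nm, em 290–400 nm, 22°C, ≥10 scans immediately. Buffer-subtracted, area integrated per micromole, normalized to Aβ42 alone; 4 experiments.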"}, "[Y1]Aβ42": {"target": "[Y1]Aβ42 (Homo sapiens, UniProt P05067, D672Y/Y681F)", "test": "Intrinsic Y fluorescence", "assay_type": "binding", "conditions": "[Y1]Aβ42 5 μM, peptide 50 μM"}}, "note": "Residues, ends and D or L forms follow the SMILES beside them.", "data": [{"compound": "CC[C@H](C)[C@H](NC(=O)[C@@H](NC(=O)[C@@H](N)C(C)C)C(C)C)C(=O)N[C@@H](C)C(=O)O", "note": "[Aβ(39–42)]", "values": [{"measurement": "Change of [Y30]Aβ42 fluorescence upon addition of peptide", "setting": "[Y30]Aβ42", "value": "did not change significantly"}, {"measurement": "Protection from alamethicin-induced toxicity", "setting": "[1]", "value": "only weak protection"}, {"measurement": "Dose dependence of inhibition of Aβ42-induced toxicity", "setting": "[2]; Aβ42 10 μM, MTT and LDH", "value": "dose-dependent inhibition"}, {"measurement": "Protection from α-synuclein-induced toxicity", "setting": "[3]", "value": "only weak protection"}, {"measurement": "Rescue from Aβ42-induced inhibition of miniature excitatory postsynaptic current frequency", "setting": "[4]", "value": "significantly rescued"}, {"measurement": "Change of [Y20]Aβ42 fluorescence upon addition of peptide", "setting": "[Y20]Aβ42", "value": "did not change significantly"}, {"measurement": "Change of [Y42]Aβ42 fluorescence upon addition of peptide", "setting": "[Y42]Aβ42", "value": "did not change significantly"}, {"measurement": "Change of WT Aβ42 fluorescence upon addition of peptide", "setting": "WT Aβ42; WT Aβ42 5 μM", "value": "did not change significantly"}]}, {"compound": "CC[C@H](C)[C@H](NC(=O)[C@@H](NC(=O)[C@@H](N)C(C)C)C(C)C)C(=O)N[C@@H](C)C(N)=O", "note": "[VVIA-NH2] (H-VVIA-NH2)", "values": [{"measurement": "Fold lower [Y1]Aβ42 fluorescence increase than with unmodified Aβ(39–42)", "setting": "[Y1]Aβ42", "value": 1.8, "unit": "times"}, {"measurement": "Decrease of [Y30]Aβ42 fluorescence upon addition of peptide", "setting": "[Y30]Aβ42; mean ± SEM of 4 experiments", "value": "24 ± 3", "unit": "%"}, {"measurement": "Inhibition of Aβ42-induced neurotoxicity, single-dose screen", "setting": "[2]", "value": "as active as Aβ(39–42)"}]}, {"compound": "Ac-AIVV", "values": [{"measurement": "[Y1]Aβ42 fluorescence increase compared with Aβ(39–42)", "setting": "[Y1]Aβ42; Fig. S3", "value": "significantly lower"}, {"measurement": "Inhibition of Aβ42-induced neurotoxicity, single-dose screen", "setting": "[2]", "value": "no inhibitory activity"}]}, {"compound": "Ac-VVIA", "values": [{"measurement": "Inhibition of Aβ42-induced neurotoxicity, single-dose screen", "setting": "[2]", "value": "no inhibitory activity"}, {"measurement": "Decrease of Aβ42 fluorescence upon addition of peptide", "setting": "WT Aβ42; Aβ42 5 μM, mean ± SEM of 4 experiments", "value": "19 ± 3", "unit": "%"}]}, {"compound": "VVAA", "values": [{"measurement": "Inhibition of Aβ42-induced neurotoxicity, single-dose screen", "setting": "[2]", "value": "lost inhibitory activity"}]}]}
